ChEMBL document CHEMBL4385631, “Small molecule inhibition of microRNA-21 expression reduces cell viability and microtumor formation” (Bioorg Med Chem, 2019)
Activity calls are given as the source filed them. The calls are words filed in the database; no cut-off is given here.

Experiments:
[1] = test system: microRNA 21; assay: Inhibition of miR-21 RNA (unknown origin) in HeLa cells harboring luciferase gene assessed as increase in luminescence at 10 uM after 48 hrs by Bright-glo luciferase assay relative to DMSO; assay type: cell-based
Summary of the method: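 HeLa-miR21-Luc stable reporter cells treated at 10 µM for 48 h. Luminescence normalized to cell viability and expressed as fold change over DMSO control. Mean ± SD of at least three independent experiments.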

[2] = molecular target: microRNA 21; assay: Inhibition of miR-21 RNA (unknown origin) in HeLa cells harboring luciferase gene after 48 hrs by Bright-glo luciferase assay; assay type: cell-based
Summary of the method: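 HeLa-miR21-Luc stable reporter cells treated across a concentration range, then Bright-Glo assay. Luciferase signal normalized first to cell viability, then to DMSO. Three independent experiments; EC50 from nonlinear regression fit.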

[3] = test system: HeLa; assay: Effect on non-miRNA pathway in human HeLa cells harboring psi-check empty vector assessed as increase in luminescence at 10 uM after 48 hrs by dual luciferase assay relative to control; assay type: functional
Summary of the method: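 HeLa cells transfected with psiCHECK-empty reporter (sequence not targeted by any known miRNA), then treated at 10 µM for 48 h. Dual luciferase assay; firefly signal normalized to Renilla, then to DMSO. Three independent experiments, mean ± SD; unpaired t-test.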

[4] = test system: microRNA 122; assay: Inhibition of miR-122 RNA (unknown origin) in HuH7 cells harboring luciferase gene assessed as reduction in luminescence at 10 uM after 48 hrs by dual luciferase assay relative to control; assay type: cell-based
Summary of the method: (§1)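 Huh7-miR122 stable reporter cells treated at 10 µM for 48 h; known miR-122 inhibitor as positive control. Dual luciferase assay; Renilla signal normalized to firefly, then to DMSO. Three independent experiments, mean ± SD; unpaired t-test.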

[5] = test system: microRNA 21; assay: Binding affinity to pre-miR-21 RNA (unknown origin) assessed as melting temperature by UV spectroscopic analysis (reference value: 56 degC); assay type: nucleic-acid assay
[6] = test system: microRNA 21; assay: Inhibition of miR-21 RNA promoter (unknown origin) in HeLa cells expressing pGL4-miR21p assessed as decrease in miR-21 RNA promoter activity at 10 uM preincubated for 48 hrs followed by pGL4-miR21p transfection after 24 hrs by Bright-glo luciferase assay relative to DMSO; assay type: cell-based
[7] = test system: HEK293; assay: Antiproliferative activity against human HEK293 cells cell viability after 72 hrs by XTT assay; assay type: cell-based; conditions: hek293, 72 h
Summary of the method: (§2)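 Cells treated with a serial dilution of compound for 72 h; viability read by XTT assay.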

[8] = test system: HeLa; assay: Antiproliferative activity against human HeLa cells cell viability after 72 hrs by XTT assay; assay type: functional, cell-based; summary of the method: as §2
[9] = test system: HeLa; assay: Induction of apoptosis in human HeLa cells assessed as increase in caspase 3/7 activity at 10 uM after 24 hrs by caspase3/7 activity assay; assay type: functional
Summary of the method: (§3)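 HeLa cells treated for 24 h, then caspase-3/7 activity assay.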

[10] = test system: HeLa; assay: Anticlonogenic activity against human HeLa cells assessed as reduction in colony formation after 2 weeks by crystal violet staining based microscopic method; assay type: functional, cell-based; conditions: 336 h
Summary of the method: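 HeLa cells suspended in low-melt agarose and exposed to a dilution series of compound for two weeks at 37 °C, then imaged.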

[11] = test system: microRNA 21; assay: Inhibition of pri-miR-21 RNA in human HeLa cells assessed as decrease in pri-miR-21 RNA level at 10 uM after 48 hrs by RT-qPCR method relative to control; assay type: cell-based
Summary of the method: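 HeLa cells treated at 10 µM for 48 h; primary miR-21 levels measured by RT-qPCR.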

[12] = test system: HeLa; assay: Induction of apoptosis in human HeLa cells assessed as increase in caspase 3/7 activity at 50 uM after 24 hrs by caspase3/7 activity assay relative to control; assay type: functional; summary of the method: as §3
[13] = test system: microRNA 21; assay: Inhibition of miR-21 RNA in human HeLa cells assessed as reduction in matured miR-21 RNA at 10 uM after 48 hrs by RT-qPCR analysis relative to control
[14] = test system: microRNA 21; assay: Inhibition of miR-21 RNA in human A549 cells assessed as reduction in matured miR-21 RNA at 10 uM after 48 hrs by RT-qPCR analysis relative to control
[15] = molecular target: Luciferin 4-monooxygenase (Photinus pyralis) (UniProt P08659); assay: Inhibition of recombinant firefly luciferase activity assessed as reduction in luminescence at 10 uM by Bright-glo luciferase assay relative to control
[16] = test system: microRNA 21; assay: Inhibition of miR-21 RNA in human SKOV3 cells assessed as reduction in matured miR-21 RNA at 10 uM after 48 hrs by RT-qPCR analysis relative to control
[17] = test system: microRNA 122; assay: Inhibition of miR-122 RNA (unknown origin) in HuH7 cells harboring luciferase gene assessed as increase in luminescence at 10 uM after 48 hrs by dual luciferase assay relative to control; assay type: cell-based; summary of the method: as §1
[18] = molecular target: Luciferin 4-monooxygenase (Photinus pyralis) (UniProt P08659); assay: Inhibition of recombinant firefly luciferase activity assessed as reduction in luminescence at 10 uM by Bright-glo luciferase assay

Sequence of Luciferin 4-monooxygenase (Photinus pyralis) (P08659 whole entry): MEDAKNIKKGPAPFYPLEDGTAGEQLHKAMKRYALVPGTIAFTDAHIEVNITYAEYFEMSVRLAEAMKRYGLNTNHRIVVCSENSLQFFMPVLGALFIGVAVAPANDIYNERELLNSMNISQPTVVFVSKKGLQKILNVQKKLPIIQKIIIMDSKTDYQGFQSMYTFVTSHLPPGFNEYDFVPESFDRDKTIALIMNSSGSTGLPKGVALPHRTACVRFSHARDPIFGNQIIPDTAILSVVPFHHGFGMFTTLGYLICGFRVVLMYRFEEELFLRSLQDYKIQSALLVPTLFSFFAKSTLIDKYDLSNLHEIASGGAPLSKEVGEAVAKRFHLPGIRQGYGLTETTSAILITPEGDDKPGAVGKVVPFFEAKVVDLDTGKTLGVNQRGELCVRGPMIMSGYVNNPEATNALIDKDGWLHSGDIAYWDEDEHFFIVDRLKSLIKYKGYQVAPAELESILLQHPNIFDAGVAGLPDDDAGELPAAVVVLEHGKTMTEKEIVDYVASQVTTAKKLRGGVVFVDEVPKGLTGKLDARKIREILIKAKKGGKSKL

SMILES | fold change (FC) [1] | further results
O=C(COc1ccccc1)Nc1ccc(-c2nc3cc(Cl)ccc3o2)cc1 | 2.87 | –
O=C(COc1ccccc1)Nc1cccc(-c2nc3cc(Cl)ccc3o2)c1 | 2.14 | –
COc1ccc(OCC(=O)N(C)c2ccc(-c3nc4cc(Cl)ccc4o3)cc2)cc1 | 0.88 | –
COc1ccc(OCC(=O)Nc2ccc(-c3nc4cc(Cl)ccc4o3)cc2)cc1 | 4.87 | EC50 [2]: 6.7 µM; inhibition [2]: Dose-dependent effect; Activity [3]: inactive; fold change (FC) [4]: 0.2; Tm [5]: 56.2 °C; inhibition [6]: 78%; Activity [7]: Non-Toxic; IC50 [8]: > 50 µM; Activity [9]: 50%; EC50 [10]: 7.3 µM; inhibition [11]: 79%; fold change (FC) [12]: 2; inhibition [13]: 57%; inhibition [14]: 33%; inhibition [15]: inactive; inhibition [16]: 31%
COc1ccc(OCC(=O)Nc2ccc(-c3nc4cc(Cl)ccc4[nH]3)cc2)cc1 | 1.6 | –
COc1ccc(OCC(=O)Nc2ccc(-c3nc4ncccc4o3)cc2)cc1 | 2.25 | –
COc1ccc(OCC(=O)Nc2ccc(-c3nc4ccccc4o3)cc2)cc1 | 0.27 | –
N#Cc1ccc(OCC(=O)Nc2ccc(-c3nc4cc(Cl)ccc4o3)cc2)cc1 | 2.08 | –
O=C(COc1ccccc1)Nc1ccc(-c2nc3ccc(Cl)cc3o2)cc1 | 2.65 | –
COc1ccc(NCC(=O)Nc2ccc(-c3nc4cc(Cl)ccc4o3)cc2)cc1 | 0.14 | –
O=C(COc1ccccc1I)Nc1ccc(-c2nc3ccccc3o2)cc1 | 1.53 | –
Cc1cc(OCC(=O)Nc2ccc(-c3nc4cc(Cl)ccc4o3)cc2)ccc1C(C)C | 2.23 | –
COc1ccc(OCC(=O)Nc2cccc(-c3nc4ccccc4o3)c2)cc1 | 4.73 | –
O=S(=O)(c1ccc2c(c1)CCCN2)N1CCC[C@H]2CCCC[C@@H]21 | – | fold change (FC) [17]: > 3.5
COc1ccc(OCC(=O)Nc2ccc(-c3nc4cc(Br)ccc4o3)cc2)cc1 | 6.19 | EC50 [2]: 6.4 µM; inhibition [2]: Dose-dependent effect; fold change (FC) [3]: 1.5 - 1.8; inhibition [15]: 38%
C#CCN(C(=O)COc1ccc(OC)cc1)c1ccc(-c2nc3cc(Cl)ccc3o2)cc1 | 1.61 | –
O=C(COc1ccccc1)Nc1cccc(-c2nc3ccccc3o2)c1 | 1.75 | –
O=C(COc1ccccc1I)Nc1ccc(-c2nc3ccccc3s2)cc1 | 1.55 | –
COc1ccc(OC(=O)Nc2ccc(-c3nc4cc(Cl)ccc4o3)cc2)cc1 | 3.48 | –

SMILES | fold change (FC) [1] | further results
O=C(COc1ccccc1)Nc1ccc(-c2nc3cc(Cl)ccc3[nH]2)cc1 | 0.41 | –
O=C(COc1ccccc1)Nc1ccc2cc(-c3nc4cc(Cl)ccc4o3)ccc2c1 | 1.3 | –
O=C(COc1ccccc1)Nc1ccc(-c2nc3ccccc3s2)cc1 | 1.68 | –
COc1ccc(OCC(=O)Nc2ccc(-c3nc4cc(-c5ccccc5)ccc4o3)cc2)cc1 | 7.87 | EC50 [2]: 3.5 µM; inhibition [2]: Dose-dependent effect; fold change (FC) [3]: 1.5 - 1.8; inhibition [15]: 27%
COc1ccc(OCC(=O)Nc2nc3ccc(-c4nc5cc(Cl)ccc5o4)cc3s2)cc1 | 0.03 | –
O=C(O)c1cccc(-c2noc(-c3ccccc3F)n2)c1 [ATALUREN] | – | fold change (FC) [3]: 1.5 - 1.8; inhibition [18]: 94%
COc1ccc(OCC(=O)Nc2ccc(-c3nc4ccc(Cl)cc4o3)cc2)cc1 | 3.32 | –
O=C(COc1ccccc1)Nc1ccc(-c2nc3ccccc3o2)cc1 | 1.47 | –
COc1cccc(OCC(=O)Nc2ccc(-c3nc4cc(Cl)ccc4o3)cc2)c1 | 5.37 | EC50 [2]: 4.7 µM; inhibition [2]: Dose-dependent effect; fold change (FC) [3]: 1.5 - 1.8; inhibition [15]: 44%
O=C(COc1ccc(-c2ccccc2)cc1)Nc1ccc(-c2nc3cc(Cl)ccc3o2)cc1 | 2.64 | –
O=C(COc1ccc(F)cc1)Nc1ccc(-c2nc3cc(Cl)ccc3o2)cc1 | 2.86 | –
COc1ccc(OCC(=O)Nc2ccc(-c3nc4ccccc4s3)cc2)cc1 | 1.56 | –
COc1ccc(OCC(=O)Nc2ccc(-c3nc4cc(F)ccc4o3)cc2)cc1 | 2.14 | –
O=C(COc1ccc([N+](=O)[O-])cc1)Nc1ccc(-c2nc3cc(Cl)ccc3o2)cc1 | 3.58 | –
COc1ccc(SCC(=O)Nc2ccc(-c3nc4cc(Cl)ccc4o3)cc2)cc1 | 2.64 | –
COc1ccc(OCC(=O)Nc2cccc(-c3nc4cc(Cl)ccc4o3)c2)cc1 | 3.19 | –
O=C(COc1ccccc1)Nc1ccc(-c2nc3cc(F)ccc3o2)cc1 | 1.58 | –
O=C(Nc1ccc(-c2nc3cc(Cl)ccc3o2)cc1)Oc1ccccc1 | 3.86 | –
